{"source": "paper PMC9352467", "about": "(Neoplasia (New York, N.Y.), 2022)", "key": {"SUIT-2": {"test_system": "SUIT-2", "experiment": "Cell viability assay", "format": "cell-based", "conditions": "Homo sapiens, SUIT-2, 72 h, read-out: IC50 (mean ± SD)"}, "Jurkat, Clone E6-1": {"test_system": "Jurkat, Clone E6-1", "experiment": "Cell viability assay", "format": "cell-based", "conditions": "Homo sapiens, 72 h, read-out: IC50 (mean ± SD)"}, "LNCaP": {"test_system": "LNCaP", "experiment": "Cell viability assay", "format": "cell-based", "conditions": "Homo sapiens, 72 h, read-out: IC50 (mean ± SD)"}, "SW48": {"test_system": "SW48", "experiment": "Cell viability assay", "format": "cell-based", "conditions": "Homo sapiens, SW48, 72 h, read-out: IC50 (mean ± SD)"}, "HCT-116": {"test_system": "HCT-116", "experiment": "Cell viability assay", "format": "cell-based, Human"}, "HCT-116 and RKO cells": {"test_system": "HCT-116 and RKO cells", "experiment": "Western blotting of neddylation, CRLs substrates and DNA damage markers", "format": "cell-based, Human", "conditions": "24 h", "procedure,_shortened": "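HCT-116 and RKO cells were treated with test compound or a reference NAE inhibitor; DNA damage markers (γH2AX, p-Chk1 Ser317, p-Chk2 T68) were read after 24 h. Lysis was in SDS buffer (50 mM Tris-HCl pH 6.8, 2% SDS, 100 mM DTT) with 10 min boiling. Lysates were run on 10% gels at 150 V for 1 h, blocked in 5% milk/TBST, and probed with primaries at 1:1000 and HRP secondaries. Three repeats.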"}, "MV-4-11": {"test_system": "MV-4-11", "experiment": "Cell viability assay", "format": "cell-based", "conditions": "Homo sapiens, MV4-11, 72 h, read-out: IC50 (mean ± SD)"}, "PC-3": {"test_system": "PC-3", "experiment": "Cell viability assay", "format": "cell-based", "conditions": "Homo sapiens, PC-3, 72 h, read-out: IC50 (mean ± SD)"}, "NOMO-1": {"test_system": "NOMO-1", "experiment": "Cell viability assay", "format": "cell-based", "conditions": "Homo sapiens, NOMO-1, 72 h, read-out: IC50 (mean ± SD)"}, "SW480": {"test_system": "SW480", "experiment": "Cell viability assay", "format": "cell-based", "conditions": "Homo sapiens, SW480, 72 h, read-out: IC50 (mean ± SD)"}, "RKO": {"test_system": "RKO", "experiment": "Cell viability assay", "format": "cell-based, Human"}, "CHL-1": {"test_system": "CHL-1", "experiment": "Cell viability assay", "format": "cell-based", "conditions": "Homo sapiens, CHL-1, 72 h, read-out: IC50 (mean ± SD)"}, "[1]": {"test_system": "panel of 28 human cancer cell lines", "experiment": "Cell viability assay, whole panel", "format": "cell-based", "conditions": "72 h, read-out: Average IC50 over the cell line panel"}, "COLO 205": {"test_system": "COLO 205", "experiment": "Cell viability assay", "format": "cell-based", "conditions": "Homo sapiens, COLO 205, 72 h, read-out: IC50 (mean ± SD)"}, "DU 145": {"test_system": "DU 145", "experiment": "Cell viability assay", "format": "cell-based", "conditions": "Homo sapiens, DU-145, 72 h, read-out: IC50 (mean ± SD)"}, "Capan-1": {"test_system": "Capan-1", "experiment": "Cell viability assay", "format": "cell-based", "conditions": "Homo sapiens, CAPAN-1, 72 h, read-out: IC50 (mean ± SD)"}, "[2]": {"experiment": "Plasma pharmacokinetic studies", "format": "in vivo, Sprague-Dawley (SD) rats", "conditions": "male, Sprague-Dawley, rat, 3 mg/kg", "procedure,_shortened": "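Male Sprague-Dawley rats (200–250 g) were fasted 12 h and dosed with test compound or reference at 1 mg/kg i.v. or 3 mg/kg p.o. The i.v. vehicle was DMSO/EtOH/PEG300/NaCl (5/5/40/50); the p.o. vehicle was DMSO/0.5% HPMC (5/95). Blood was sampled over time and assayed by LC/MS/MS. Three animals per time point; non-compartmental analysis.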"}, "KG-1": {"test_system": "KG-1", "experiment": "Cell viability assay", "format": "cell-based", "conditions": "Homo sapiens, KG-1, 72 h, read-out: IC50 (mean ± SD)"}, "NCI-N87": {"test_system": "NCI-N87", "experiment": "Cell viability assay", "format": "cell-based", "conditions": "Homo sapiens, NCI-N87, 72 h, read-out: IC50 (mean ± SD)"}, "THP-1": {"test_system": "THP-1", "experiment": "Cell viability assay", "format": "cell-based", "conditions": "Homo sapiens, THP-1, 72 h, read-out: IC50 (mean ± SD)"}, "G-361": {"test_system": "G-361", "experiment": "Cell viability assay", "format": "cell-based", "conditions": "Homo sapiens, G-361, 72 h, read-out: IC50 (mean ± SD)"}, "HT-29": {"test_system": "HT-29", "experiment": "Cell viability assay", "format": "cell-based", "conditions": "Homo sapiens, HT-29, 72 h, read-out: IC50 (mean ± SD)"}, "[3]": {"conditions": "1 mg/kg i.v.; SD rats plasma; ref [25]; cited from earlier work"}, "NCI-H226": {"test_system": "NCI-H226", "experiment": "Cell viability assay", "format": "cell-based", "conditions": "Homo sapiens, NCI-H226, 72 h, read-out: IC50 (mean ± SD)"}, "Panc 02.03": {"test_system": "Panc 02.03", "experiment": "Cell viability assay", "format": "cell-based", "conditions": "Homo sapiens, Panc 02.03, 72 h, read-out: IC50 (mean ± SD)"}, "SW620": {"test_system": "SW620", "experiment": "Cell viability assay", "format": "cell-based", "conditions": "Homo sapiens, SW-620, 72 h, read-out: IC50 (mean ± SD)"}, "MIA PaCa-2": {"test_system": "MIA PaCa-2", "experiment": "Cell viability assay", "format": "cell-based", "conditions": "Homo sapiens, MIA PaCa-2, 72 h, read-out: IC50 (mean ± SD)"}, "TOV-112D": {"test_system": "TOV-112D", "experiment": "Cell viability assay", "format": "cell-based", "conditions": "Homo sapiens, TOV112D, 72 h, read-out: IC50 (mean ± SD)"}, "HCT 15": {"test_system": "HCT 15", "experiment": "Cell viability assay", "format": "cell-based", "conditions": "Homo sapiens, HCT-15, 72 h, read-out: IC50 (mean ± SD)"}, "HGC-27": {"test_system": "HGC-27", "experiment": "Cell viability assay", "format": "cell-based", "conditions": "Homo sapiens, HGC-27, 72 h, read-out: IC50 (mean ± SD)"}, "OVCAR-8": {"test_system": "OVCAR-8", "experiment": "Cell viability assay", "format": "cell-based", "conditions": "Homo sapiens, OVCAR-8, 72 h, read-out: IC50 (mean ± SD)"}}, "note": "Marks after values point to notes of the source that are not given here.", "data": [{"molecule": "NS(=O)(=O)OC[C@@H]1C[C@@H](n2ccc3c(N[C@H]4CCc5ccccc54)ncnc32)C[C@@H]1O", "note": "[MLN4924]", "values": [{"measurement": "IC50", "setting": "SUIT-2", "value": "0.204 ± 0.0291", "unit": "µM"}, {"measurement": "IC50", "setting": "Jurkat, Clone E6-1", "value": "0.284 ± 0.0956", "unit": "µM"}, {"measurement": "IC50", "setting": "LNCaP", "value": "0.0525 ± 0.0134", "unit": "µM"}, {"measurement": "IC50", "setting": "SW48", "value": "0.0795 ± 0.0231", "unit": "µM"}, {"measurement": "IC50", "setting": "HCT-116; Homo sapiens, HCT-116, 72 h, read-out: IC50 (mean ± SD)", "value": "0.0608 ± 0.0117", "unit": "µM"}, {"measurement": "DNA damage (γH2AX levels)", "setting": "HCT-116 and RKO cells", "value": "accumulation of DNA double-strand breaks"}, {"measurement": "IC50", "setting": "MV-4-11", "value": "0.121 ± 0.00179", "unit": "µM"}, {"measurement": "IC50", "setting": "PC-3", "value": "2.43 ± 1.05", "unit": "µM"}, {"measurement": "IC50", "setting": "NOMO-1", "value": "0.627 ± 0.0778", "unit": "µM"}, {"measurement": "IC50", "setting": "SW480", "value": "1.09 ± 0.0917", "unit": "µM"}, {"measurement": "IC50", "setting": "RKO; Homo sapiens, 72 h, read-out: IC50 (mean ± SD)", "value": "0.15 ± 0.0264", "unit": "µM"}, {"measurement": "IC50", "setting": "CHL-1", "value": "0.32 ± 0.122", "unit": "µM"}, {"measurement": "IC50", "setting": "[1]", "value": 0.647, "unit": "µM"}, {"measurement": "IC50", "setting": "COLO 205", "value": "0.0542 ± 0.00247", "unit": "µM"}, {"measurement": "IC50", "setting": "DU 145", "value": "0.0864 ± 0.0151", "unit": "µM"}, {"measurement": "IC50", "setting": "Capan-1", "value": "0.0965 ± 0.0101", "unit": "µM"}, {"measurement": "bioavailability", "setting": "[2]; oral", "value": 12.4, "unit": "%"}, {"measurement": "AUC(0-t)", "setting": "[2]; po", "value": 0.208, "unit": "µg·h/mL"}, {"measurement": "Cmax", "setting": "[2]; po", "value": 0.064, "unit": "µg/mL"}, {"measurement": "Tmax", "setting": "[2]; po", "value": 0.92, "unit": "h"}, {"measurement": "half-life", "setting": "[2]; po", "value": 5.5, "unit": "h"}, {"measurement": "IC50", "setting": "KG-1", "value": "0.936 ± 0.258", "unit": "µM"}, {"measurement": "IC50", "setting": "NCI-N87", "value": "0.865 ± 0.0775", "unit": "µM"}, {"measurement": "IC50", "setting": "THP-1", "value": "0.0602 ± 0.0322", "unit": "µM"}, {"measurement": "IC50", "setting": "G-361", "value": "1.43 ± 0.684", "unit": "µM"}, {"measurement": "IC50", "setting": "HT-29", "value": "0.296 ± 0.0323", "unit": "µM"}, {"measurement": "AUClast", "setting": "[3]", "value": "560^a ng*h/mL"}, {"measurement": "CL", "setting": "[3]", "value": "29.70^a mL/min/kg"}, {"measurement": "T1/2", "setting": "[3]", "value": "0.71^a h"}, {"measurement": "Vss_obs", "setting": "[3]", "value": "1783^a mL/kg"}, {"measurement": "IC50", "setting": "NCI-H226", "value": "1.04 ± 0.624", "unit": "µM"}, {"measurement": "IC50", "setting": "Panc 02.03", "value": "0.356 ± 0.0391", "unit": "µM"}, {"measurement": "IC50", "setting": "SW620", "value": "5.55 ± 2.37", "unit": "µM"}, {"measurement": "IC50", "setting": "MIA PaCa-2", "value": "0.109 ± 0.0161", "unit": "µM"}, {"measurement": "IC50", "setting": "TOV-112D", "value": "0.229 ± 0.104", "unit": "µM"}, {"measurement": "IC50", "setting": "HCT 15", "value": "0.294 ± 0.0803", "unit": "µM"}, {"measurement": "IC50", "setting": "HGC-27", "value": "0.0985 ± 0.0283", "unit": "µM"}, {"measurement": "IC50", "setting": "OVCAR-8", "value": "0.541 ± 0.0642", "unit": "µM"}]}, {"molecule": "CCOc1cccc(F)c1C#Cc1cn([C@@H]2O[C@H](CNS(N)(=O)=O)[C@@H](O)[C@H]2O)c2ncnc(N)c12", "note": "[TAS4464]", "values": [{"measurement": "sensitivity of cell proliferation", "setting": "HCT-116; HCT-116, Supplemental Figure 1b", "value": "profoundly sensitive"}, {"measurement": "sensitivity of cell proliferation", "setting": "RKO; Supplemental Figure 1b", "value": "profoundly sensitive"}]}]}
